Laboratory results reported in ChEMBL document CHEMBL1148910, “A coumarin from Mallotus resinosus that mediates DNA cleavage” (J Nat Prod, 2004).
Activity calls are given as the source filed them. The calls are words filed in the database; no cut-off is given here.

Experiments:
Escherichia coli [1] = experiment: Induction of strand scission in pBR322 DNA assessed as conversion from supercoiled form to nicked form at 1000 uM after 60 mins by agarose gel electrophoresis in presence of Cu2+
Outline: (§1)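 Supercoiled pBR322 plasmid DNA (500 ng) was incubated with 20 µM Cu2+ and test compound (in DMSO, final ≤5%) in 25 µL of 10 mM Tris-HCl, pH 8.0, at 37 °C for 60 min. Controls were DNA alone and DNA + Cu2+. Products were run on a 1.0% agarose gel with 0.7 µg/mL ethidium bromide in TBE, pH 8.3, at 110-120 V for 2-3 h, then imaged under UV. Read-out was % form II (nicked) DNA.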

Escherichia coli [2] = experiment: Induction of strand scission in pBR322 DNA assessed as conversion from supercoiled form to nicked form at 1000 uM after 60 mins by agarose gel electrophoresis in absence of Cu2+
Outline: (§2)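 No Cu2+ was added. Supercoiled pBR322 DNA (500 ng) was incubated with test compound (in DMSO, final ≤5%) in 25 µL of 10 mM Tris-HCl, pH 8.0, at 37 °C for 60 min, with DNA alone as the blank. Products were separated on a 1.0% agarose gel with ethidium bromide in TBE at 110-120 V for 2-3 h and photographed under UV. Read-out was % nicked (form II) DNA.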

Escherichia coli [3] = experiment: Induction of strand scission in supercoiled pBR322 DNA by agarose gel electrophoresis in presence of Fe2+
Escherichia coli [4] = experiment: Induction of strand scission in supercoiled pBR322 DNA by agarose gel electrophoresis in presence of Cu2+ and alkali
Escherichia coli [5] = experiment: Induction of strand scission in pBR322 DNA assessed as conversion from supercoiled form to nicked form at 250 uM after 60 mins by agarose gel electrophoresis in presence of Cu2+; outline: as §1
Escherichia coli [6] = experiment: Induction of strand scission in supercoiled pBR322 DNA by agarose gel electrophoresis in absence of added metal ion
Escherichia coli [7] = experiment: Induction of strand scission in supercoiled pBR322 DNA by agarose gel electrophoresis in presence of Cu2+; outline: as §1
Escherichia coli [8] = experiment: Induction of strand scission in pBR322 DNA assessed as conversion from supercoiled form to nicked form at 500 uM after 60 mins by agarose gel electrophoresis in presence of Cu2+; outline: as §1
Escherichia coli [9] = experiment: Induction of strand scission in pBR322 DNA assessed as conversion from supercoiled form to nicked form at 250 uM after 60 mins by agarose gel electrophoresis in absence of Cu2+; outline: as §2
Escherichia coli [10] = experiment: Induction of strand scission in pBR322 DNA assessed as conversion from supercoiled form to nicked form at 50 uM after 60 mins by agarose gel electrophoresis in presence of Cu2+; outline: as §1
Escherichia coli [11] = experiment: Induction of strand scission in pBR322 DNA assessed as conversion from supercoiled form to nicked form at 100 uM after 60 mins by agarose gel electrophoresis in presence of Cu2+; outline: as §1

Row | Activity (Escherichia coli [1]) [%] | Activity (Escherichia coli [2]) [%] | Activity (Escherichia coli [3]) | Activity (Escherichia coli [4]) | Activity (Escherichia coli [5]) [%] | Activity (Escherichia coli [6]) | Activity (Escherichia coli [7]) | Activity (Escherichia coli [8]) [%] | Activity (Escherichia coli [9]) [%] | Activity (Escherichia coli [10]) [%] | Activity (Escherichia coli [11]) [%] | Compound
1 | 36 | 3 | inactive | inactive | 15 | inactive | Dose-dependent effect | 22 |  |  |  | COc1cc2ccc(=O)oc2cc1O
2 | 42 | 2 | inactive |  | 14 | inactive | Dose-dependent effect | 26 |  |  |  | COc1cc2oc(=O)ccc2cc1O
3 |  |  | inactive |  | 76 | inactive | Dose-dependent effect |  | 2 | 55 | 64 | O=c1ccc2cc(O)c(O)cc2o1
